Data published in ChEMBL document CHEMBL3352465, “The SAR development of substituted purine derivatives as selective CB2 agonists for the treatment of chronic pain” (Bioorg Med Chem Lett, 2014).
Values after ≈ are worked out from the molar mass of the structure shown.

How the values were obtained:
[1] = Inhibition of GABA gated chloride channel in rat cortex by radioligand binding assay
[2] = species on record: Rattus norvegicus; assay: Inhibition of GABA gated chloride channel in rat cortex at 10 uM by radioligand binding assay
Outline: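 Radioligand binding to GABA-gated chloride channels from rat, run by an outside contract lab.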

[3] = Aqueous solubility of the compound at pH 6.5; assay type: physicochemical
Outline: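 Aqueous solubility measured at pH 6.5.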

[4] = Lipophilicity, log P of the compound; assay type: physicochemical; conditions: octanol/water
[5] = Dissociation constant, pKa of the compound; assay type: physicochemical
[6] = Oral bioavailability in Beagle dog at 1 mg/kg; assay type: ADME, organism-based, Canis lupus familiaris; conditions: in vivo
Outline: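 Plasma PK after intravenous and oral dosing at 1 mg/kg each route; male Sprague-Dawley rats and male Beagle dogs. Clearance and steady-state volume from the iv leg, half-life and bioavailability from the po leg.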

[7] = Drug metabolism in dog liver microsomes at 2 uM after 0.5 hr by LC/MS/MS analysis; assay type: ADME, Canis lupus familiaris; conditions: read-out: Drug metabolism
[8] = biological target: T1, Cannabinoid receptor 1 (Homo sapiens, UniProt P21554); assay: Agonist activity at human CB1 receptor expressed in Sf9 cells by [35S]-GTPgammaS binding assay relative to control; assay type: functional
T1 sequence (P21554 whole entry): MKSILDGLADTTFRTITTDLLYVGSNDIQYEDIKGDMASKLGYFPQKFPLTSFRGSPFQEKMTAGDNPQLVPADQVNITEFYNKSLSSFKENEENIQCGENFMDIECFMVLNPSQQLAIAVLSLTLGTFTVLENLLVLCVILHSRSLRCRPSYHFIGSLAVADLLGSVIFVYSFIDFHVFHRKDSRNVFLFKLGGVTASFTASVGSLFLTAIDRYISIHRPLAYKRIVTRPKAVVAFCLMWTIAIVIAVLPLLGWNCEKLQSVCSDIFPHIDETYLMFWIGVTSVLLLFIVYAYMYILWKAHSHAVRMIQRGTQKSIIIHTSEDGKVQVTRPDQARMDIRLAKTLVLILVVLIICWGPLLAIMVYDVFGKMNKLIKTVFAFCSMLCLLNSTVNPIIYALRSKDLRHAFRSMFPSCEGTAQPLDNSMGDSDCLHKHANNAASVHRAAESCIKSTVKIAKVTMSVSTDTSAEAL

[9] = biological target: T2, Cannabinoid receptor 2 (Homo sapiens, UniProt P34972); assay: Agonist activity at human CB2 receptor expressed in CHO cells by [35S]-GTPgammaS binding assay; assay type: functional, cell-based
T2 sequence (P34972 whole entry): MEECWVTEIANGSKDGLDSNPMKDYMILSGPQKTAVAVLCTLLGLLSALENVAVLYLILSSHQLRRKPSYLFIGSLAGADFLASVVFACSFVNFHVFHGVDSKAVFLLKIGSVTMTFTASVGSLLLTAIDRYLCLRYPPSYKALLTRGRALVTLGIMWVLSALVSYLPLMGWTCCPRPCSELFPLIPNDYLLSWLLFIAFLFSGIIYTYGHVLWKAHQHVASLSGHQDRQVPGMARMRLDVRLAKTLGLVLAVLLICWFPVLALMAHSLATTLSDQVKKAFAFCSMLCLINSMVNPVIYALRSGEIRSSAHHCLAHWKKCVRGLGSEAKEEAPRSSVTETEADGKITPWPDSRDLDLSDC

[10] = biological target: T2, Cannabinoid receptor 2; assay: Agonist activity at human CB2 receptor expressed in CHO cells by [35S]-GTPgammaS binding assay relative to control; assay type: functional, cell-based
[11] = Drug metabolism in rat liver microsomes at 2 uM after 0.5 hr by LC/MS/MS analysis; assay type: ADME; conditions: read-out: Drug metabolism
[12] = Drug metabolism in human liver microsomes at 2 uM after 0.5 hr by LC/MS/MS analysis; assay type: ADME; conditions: read-out: Drug metabolism
[13] = biological target: T1, Cannabinoid receptor 1; assay: Agonist activity at human CB1 receptor expressed in Sf9 cells by [35S]-GTPgammaS binding assay; assay type: functional

Row | Structure (SMILES) | Ki [1] [nM] | inhibition [2] [%] | solubility [3] [µg/mL] | logP [4] | pKa [5] | bioavailability [6] [%] | metabolised at 0.5 h, 2 µM [7] [%] | Efficacy [8] [%] | EC50 [9] [nM] | Efficacy [10] [%] | metabolised at 0.5 h, 2 µM [11] [%] | metabolised at 0.5 h, 2 µM [12] [%] | EC50 [13] [nM]
1 | Cc1nc(N2CCN(C)CC2)c2nc(-c3ccccc3Cl)n(C3CCOCC3)c2n1 [LY2828360] | 2200 | 85 | 100 (≈ 234 µM) | 3.2 | 7.2 | 76 |  |  |  |  |  |  | 
2 | CCN1CCN(c2nc(C)nc3c2nc(-c2ccccc2Cl)n3CCOC)CC1 |  | 97 |  |  |  |  |  |  |  |  |  |  | 
3 | Cc1nc(N2CCN(C)CC2)c2nc(-c3ccccc3Cl)n(C(C)(C)CO)c2n1 |  | 20 |  |  |  |  | 90 | 43.2 | 12.5 | 72.6 | 93 | 43 | 5000
4 | CCN1CCN(c2nc(C)nc3c2nc(-c2ccccc2Cl)n3CCCOC)CC1 |  |  |  |  |  |  | 99 | 25.7 | 4.3 | 96.5 | 71 | 36 | 1380
